Assay results as given in article PMC5615155 (Toxicology Reports, 2017).
“And” between values parts separate entries of the source, which are not always exact repeats. Equal entries are not always repeated.

Legend:
[1] = 28-day dose-range finding dietary toxicity study; type: in vivo, CD [Crl:CD(SD)] rats
Procedure, shortened: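 This 28-day dose-range-finding study used CD [Crl:CD(SD)] rats, 8/sex/group. Rats received test compound continuously in the diet at nominal 10, 30 or 100 mg/kg bw/day; controls got untreated diet. Dietary concentration (ppm) was adjusted weekly from body weight and food consumption to keep mg/kg bw/day doses constant. NOAEL was set from the 28-day findings.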

[2] = in vitro microsomal metabolism; type: in vitro ADME, Sprague-Dawley rat; conditions: 10 μM, 0.5 mg/mL, +NADPH, 120 min
[3] = solubility / dissolution; type: physicochemical; conditions: S8069 at 10 mg/mL; S2218 at all dose levels
[4] = excretion in feces and urine; type: in vivo, Sprague-Dawley rats
[5] = target: CYP3A4 (Homo sapiens, UniProt P08684); experiment: CYP inhibition, spectrofluorimetric; type: biochemical; conditions: recombinant human CYP3A4 expressed in insect Sf9 cells
Procedure, shortened: (§1)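 Inhibition was assayed with recombinant human CYP isoforms expressed in insect Sf9 cells. Turnover of spectrofluorimetric substrates was read by fluorescence. Test compound was tested at a single concentration of 10 μM.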

[6] = target: CYP2C19 (Homo sapiens, UniProt P33261); experiment: CYP inhibition, spectrofluorimetric; type: biochemical; conditions: recombinant human CYP2C19 expressed in insect Sf9 cells
Procedure, shortened: as §1

[7] = single-dose pharmacokinetics and oral bioavailability; type: in vivo, Sprague-Dawley rats; conditions: for clearance: CL, S2218 iv 1 mg/kg bw
[8] = toxicokinetics in 13-week dietary study; type: in vivo, Sprague-Dawley rats
[9] = cited from earlier work
[10] = female, Sprague-Dawley, rat, plasma, iv, 1 mg/kg
[11] = female, Sprague-Dawley, rat, plasma, po, 10 mg/kg
[12] = female, Sprague-Dawley, rat, plasma, po, 30 mg/kg
[13] = female, Sprague-Dawley, rat, plasma, po, 100 mg/kg
[14] = male, Sprague-Dawley, rat, plasma, iv, 1 mg/kg
[15] = male, Sprague-Dawley, rat, plasma, po, 10 mg/kg
[16] = male, Sprague-Dawley, rat, plasma, po, 30 mg/kg
[17] = male, Sprague-Dawley, rat, plasma, po, 100 mg/kg

Sequence of CYP3A4 (P08684 whole entry, canonical isoform): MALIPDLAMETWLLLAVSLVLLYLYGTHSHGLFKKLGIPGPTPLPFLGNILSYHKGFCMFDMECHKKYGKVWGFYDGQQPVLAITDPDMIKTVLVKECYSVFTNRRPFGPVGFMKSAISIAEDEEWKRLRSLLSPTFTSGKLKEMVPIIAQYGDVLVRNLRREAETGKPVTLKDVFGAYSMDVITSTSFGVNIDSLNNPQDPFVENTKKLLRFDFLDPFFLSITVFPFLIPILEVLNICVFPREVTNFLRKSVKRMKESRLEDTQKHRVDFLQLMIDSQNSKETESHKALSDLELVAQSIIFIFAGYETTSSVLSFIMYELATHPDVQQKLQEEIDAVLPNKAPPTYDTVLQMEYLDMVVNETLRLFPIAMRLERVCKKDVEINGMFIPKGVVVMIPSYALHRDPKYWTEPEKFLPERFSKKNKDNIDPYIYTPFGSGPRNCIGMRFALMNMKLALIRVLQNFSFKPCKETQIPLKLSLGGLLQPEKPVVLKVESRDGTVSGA
Sequence of CYP2C19 (P33261 whole entry): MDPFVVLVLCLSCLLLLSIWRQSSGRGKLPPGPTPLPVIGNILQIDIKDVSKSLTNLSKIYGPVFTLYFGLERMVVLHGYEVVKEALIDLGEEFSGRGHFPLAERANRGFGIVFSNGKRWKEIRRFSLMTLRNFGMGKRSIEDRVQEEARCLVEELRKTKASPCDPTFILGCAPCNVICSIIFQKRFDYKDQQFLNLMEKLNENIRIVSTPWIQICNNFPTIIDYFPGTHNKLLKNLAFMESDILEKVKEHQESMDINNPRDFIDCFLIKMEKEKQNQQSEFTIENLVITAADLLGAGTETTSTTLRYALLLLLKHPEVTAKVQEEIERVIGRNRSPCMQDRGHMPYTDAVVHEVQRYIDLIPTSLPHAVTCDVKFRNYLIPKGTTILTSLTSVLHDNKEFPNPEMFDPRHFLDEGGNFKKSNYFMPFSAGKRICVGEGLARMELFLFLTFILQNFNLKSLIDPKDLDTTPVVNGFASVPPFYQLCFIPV

Cc1cc(C(=O)NC(C)(C)COc2cccc3c2C(N)=NS(=O)(=O)N3)cc(C)n1 [S2218, N-(1-((4-amino-2,2-dioxido-1H-benzo[c][1,2,6]thiadiazin-5-yl)oxy)-2-methylpropan-2-yl)-2,6-dimethylisonicotinamide]
Findings ([1]; 10, 30, 100 mg/kg bw/day food ad-mix): Slight increase in food consumption and mean body weight in males at 10 and 30 mg/kg bw/day | NOAEL at 28 days ([1]; both, CD [Crl:CD(SD)], rat, in vivo, oral): 100 mg/kg/day | % MS (EIC) peak area of parent relative to time 0 [2]: 96.5 ± 0.4% | state in 1% methylcellulose dosing formulation [3]: formed a suspension | % Recovery of S2218 ([4]; feces + urine, female, 0–72 h): 90.0% and 90.0 ± 7.5% | % Recovery of S2218 ([4]; feces + urine, male, 0–72 h): 82.1% and 82.1 ± 15.4% | % Recovery of S2218 ([4]; feces + urine, overall (M+F), 0–72 h): 86.07% | % Recovery of S2218 ([4]; feces, female, 0–24 h): 82.19% and 82.19 ± 10.89% | % Recovery of S2218 ([4]; feces, female, 0–72 h): 89.79% and 89.79 ± 7.63% | % Recovery of S2218 ([4]; feces, female, 24–48 h): 7.504 ± 6.517% | % Recovery of S2218 ([4]; feces, female, 48–72 h): 0.152 ± 0.062% | % Recovery of S2218 ([4]; feces, male, 0–24 h, S8069 10 mg/kg bw oral): 76.68% and 76.68 ± 13.82% | % Recovery of S2218 ([4]; feces, male, 0–72 h): 82.08% and 82.08 ± 15.35% | % Recovery of S2218 ([4]; feces, male, 24–48 h): 5.247 ± 4.432% | % Recovery of S2218 ([4]; feces, male, 48–72 h): 0.298 ± 0.225% | % Recovery of S2218 ([4]; urine, female, 0–24 h): 0.202 ± 0.216% | % Recovery of S2218 ([4]; urine, female, 0–72 h): 0.230% and 0.230 ± 0.252% | % Recovery of S2218 ([4]; urine, female, 24–48 h): 0.020 ± 0.027% | % Recovery of S2218 ([4]; urine, female, 48–72 h): 0.008 ± 0.010% | % Recovery of S2218 ([4]; urine, male, 0–24 h): 0.036 ± 0.025% | % Recovery of S2218 ([4]; urine, male, 0–72 h): 0.044% and 0.044 ± 0.022% | % Recovery of S2218 ([4]; urine, male, 24–48 h): 0.007 ± 0.004% | % Recovery of S2218 ([4]; urine, male, 48–72 h): 0.001 ± 0.001% | % Recovery of S2218 ([4]; urine, overall (M+F), 0–72 h): 0.137% | inhibition at 10 μM [5]: ≤ 7% | inhibition at 10 μM [6]: ≤ 7% | female/male ratio of mean AUClast ([7]; IV 1 mg/kg): 0.88 | female/male ratio of mean Cmax ([7]; IV 1 mg/kg): 1.06 | t1/2 ([7]; S2218 oral gavage 10 mg/kg bw, M, 10 mg/kg): 45.8 ± 4.38 min | bioavailability ([7]; both, Sprague-Dawley, rat, plasma, po, %F, both test articles, male and female rats, all doses): 0.14 to 0.77% | AUC(0-t) [7, 10]: 440 ± 57.1 ng·h/mL | Cmax [7, 10]: 3150 ± 399 ng/mL | Tmax [7, 10]: 1.98 min | Vd [7, 10]: 0.575 L/kg | clearance ([7]; female, Sprague-Dawley, rat, plasma, iv, 1 mg/kg, F): 38.3 mL/min/kg | half-life ([7]; female, Sprague-Dawley, rat, plasma, iv, 1 mg/kg, t1/2, S2218 iv 1 mg/kg bw, F): 10.4 ± 0.24 min | AUC(0-t) [7, 11]: 19.1 ± 10.5 ng·h/mL | Cmax [7, 11]: 22.1 ± 8.55 ng/mL | Tmax [7, 11]: 18.8 ± 7.5 min | AUC(0-t) [7, 12]: 37.7 ± 14 ng·h/mL | Cmax [7, 12]: 36.8 ± 14.8 ng/mL | Tmax [7, 12]: 18.8 ± 7.5 min | AUC(0-t) [7, 13]: 65.9 ± 34.6 ng·h/mL | Cmax [7, 13]: 38.7 ± 20.4 ng/mL | Tmax [7, 13]: 15 min | half-life ([7]; female, Sprague-Dawley, rat, plasma, po, mean t1/2 of S2218 in plasma, oral dose of S2218 or S8069, female rats): 45 to 75 min | CL as % of hepatic blood flow ([7]; iv, F): 69.6% | Vss as % of total body water volume ([7]; iv, F): 86.1% | CL as % of hepatic blood flow ([7]; iv, M): 60.9% | Vss as % of total body water volume ([7]; iv, M): 80.2% | AUC(0-t) [7, 14]: 500 ± 47.9 ng·h/mL | Cmax [7, 14]: 2980 ± 291 ng/mL | Tmax [7, 14]: 1.98 min | Vd [7, 14]: 0.536 L/kg | clearance ([7]; male, Sprague-Dawley, rat, plasma, iv, 1 mg/kg, M): 33.5 mL/min/kg | half-life ([7]; male, Sprague-Dawley, rat, plasma, iv, 1 mg/kg, t1/2, S2218 iv 1 mg/kg bw, M): 11.1 ± 1.56 min | AUC(0-t) [7, 15]: 18.1 ± 4.84 ng·h/mL | Cmax [7, 15]: 16.8 ± 6.03 ng/mL | Tmax [7, 15]: 18.8 ± 7.5 min | AUC(0-t) [7, 16]: 33.2 ± 20.7 ng·h/mL | Cmax [7, 16]: 31.2 ± 14.6 ng/mL | Tmax [7, 16]: 22.5 ± 8.64 min | AUC(0-t) [7, 17]: 96.6 ± 31.4 ng·h/mL | Cmax [7, 17]: 76.3 ± 28.8 ng/mL | Tmax [7, 17]: 20 ± 8.64 min | half-life ([7]; male, Sprague-Dawley, rat, plasma, po, mean t1/2 of S2218 in plasma, oral dose of S2218 or S8069, male rats): 40.2 to 51.6 min | ACUM Ratio (dose-normalized AUC0-24h Day 91/Day 7) ([8]; 30 mg/kg bw, M + F): 1.88 | ACUM Ratio (dose-normalized AUC0-24h Day 91/Day 7) ([8]; 70 mg/kg bw, M + F): 0.954 | ACUM Ratio (dose-normalized AUC0-24h Day 91/Day 7) ([8]; 140 mg/kg bw, F): 0.768 | ACUM Ratio (dose-normalized AUC0-24h Day 91/Day 7) ([8]; 140 mg/kg bw, M): 4.55 | ACUM Ratio (dose-normalized AUC0-24h Day 91/Day 7) ([8]; 140 mg/kg bw, M + F): 2.30 | photostability to UV light vs S6973 and S617 [9]: significantly improved photostability
